Assay results reported in ChEMBL document CHEMBL1127418, “Novel antiproliferative agents derived from lavendustin A” (J Med Chem, 1994).

How the values were obtained:
HaCaT = experiment: Inhibitory activity of HaCaT keratinocyte cell line; type: functional, cell-based; settings: Homo sapiens
In short: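 HaCaT keratinocytes kept in DMEM with 5% FCS, trypsinized and seeded at 4000 cells/0.2 mL/well. After 24 h, medium was replaced with fresh medium holding graded compound concentrations. Proliferation was read after 3–4 days by sulforhodamine B colorimetry. IC50 values are the average of at least two independent measurements.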

SCL-1 = experiment: Inhibition of SCL-1 cell proliferation; settings: Homo sapiens
MDA-MB-468 = experiment: Inhibition of MDA-MB-468 cell proliferation; type: functional, cell-based; settings: Homo sapiens
L1210 [1] = experiment: (§1) Inhibition of L1210 cell proliferation; settings: Mus musculus
A-431 = experiment: Inhibition of A431 cell proliferation; settings: Homo sapiens
B16 = experiment: Inhibition of B16F1 cell proliferation; settings: Mus musculus
HeLa = experiment: Inhibition of HeLa cell proliferation; settings: Homo sapiens
U-937 = experiment: Inhibition of U937 cell proliferation; type: functional, cell-based; settings: Homo sapiens
MCF7 = experiment: Inhibition of MCF-7 cell proliferation; settings: Homo sapiens
[2] = biological target: Epidermal growth factor receptor (Homo sapiens, UniProt P00533); experiment: Inhibition of EGF-R Tyrosine kinase (TK)
MDA-MB-231 = experiment: cells; settings: Homo sapiens
SK-BR-3 = experiment: Inhibition of SK-BR-3 cell proliferation; type: functional, cell-based; settings: Homo sapiens
In short: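 Tumour cells grown at 37 °C without antibiotics. Harvested at exponential growth (suspension lines) or 60–90% confluence (adherent lines, trypsinized), then seeded at 1000–5000 cells/well. Cultured 3–4 days with graded compound concentrations. Proliferation read by sulforhodamine B for adherent cells or MTT for suspension cells. IC50 derived from the concentration series.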

P388 = experiment: Inhibition of P388 cell proliferation; settings: Mus musculus
KB = experiment: Inhibition of KB cell proliferation; settings: Homo sapiens
K562 = experiment: Inhibition of K562 cell proliferation; settings: Homo sapiens
LoVo = experiment: Inhibition of LOVO cell proliferation; type: functional, cell-based; settings: Homo sapiens
L1210 [3] = experiment: as §1; type: functional, cell-based; settings: Mus musculus

Chain of Epidermal growth factor receptor (P00533 whole entry): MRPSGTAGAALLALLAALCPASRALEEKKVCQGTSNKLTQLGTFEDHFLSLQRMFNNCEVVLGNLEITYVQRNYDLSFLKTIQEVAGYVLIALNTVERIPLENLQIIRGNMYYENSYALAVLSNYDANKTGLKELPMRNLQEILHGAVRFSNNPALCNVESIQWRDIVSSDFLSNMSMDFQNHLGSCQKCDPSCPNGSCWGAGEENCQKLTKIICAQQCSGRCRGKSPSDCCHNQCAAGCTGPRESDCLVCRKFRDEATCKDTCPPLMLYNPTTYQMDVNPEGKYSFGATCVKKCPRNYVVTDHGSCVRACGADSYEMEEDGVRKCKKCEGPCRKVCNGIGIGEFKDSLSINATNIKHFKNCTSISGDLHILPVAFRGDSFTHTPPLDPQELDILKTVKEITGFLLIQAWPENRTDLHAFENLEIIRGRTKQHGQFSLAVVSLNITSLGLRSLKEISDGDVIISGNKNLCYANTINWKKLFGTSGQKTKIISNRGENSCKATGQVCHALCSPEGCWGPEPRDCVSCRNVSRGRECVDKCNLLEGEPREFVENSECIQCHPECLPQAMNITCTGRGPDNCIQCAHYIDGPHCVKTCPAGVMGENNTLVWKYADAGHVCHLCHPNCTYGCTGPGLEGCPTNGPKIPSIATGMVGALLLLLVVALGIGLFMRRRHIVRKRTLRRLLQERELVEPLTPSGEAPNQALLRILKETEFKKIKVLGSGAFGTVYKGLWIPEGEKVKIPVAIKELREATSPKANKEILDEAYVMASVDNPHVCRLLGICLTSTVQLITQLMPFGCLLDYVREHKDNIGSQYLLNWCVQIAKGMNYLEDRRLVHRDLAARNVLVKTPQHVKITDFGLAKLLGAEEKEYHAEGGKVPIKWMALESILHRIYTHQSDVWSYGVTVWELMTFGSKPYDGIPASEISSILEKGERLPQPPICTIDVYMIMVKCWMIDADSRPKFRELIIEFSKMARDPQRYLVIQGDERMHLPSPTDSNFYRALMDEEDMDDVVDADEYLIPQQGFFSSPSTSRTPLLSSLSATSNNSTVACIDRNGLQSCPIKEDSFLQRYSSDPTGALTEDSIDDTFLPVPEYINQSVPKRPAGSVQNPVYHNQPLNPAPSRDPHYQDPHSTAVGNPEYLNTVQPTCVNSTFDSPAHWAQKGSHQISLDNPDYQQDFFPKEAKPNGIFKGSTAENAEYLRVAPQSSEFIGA

For O=C(O)c1cc(NCc2cc(O)ccc2O)ccc1O [LAVENDUSTIN C], the IC50 (HaCaT) was ≥ 100000 nM.

COC(=O)c1cc(CCc2cc(OC)ccc2OC)ccc1O showed an IC50 (SCL-1) of 383 nM, an IC50 (MDA-MB-468) of 46.5 nM and an IC50 (L1210 [1]) of 415 nM. For the same compound, the IC50 (A-431) was 213 nM, the IC50 (B16) was 269 nM and the IC50 (HeLa) was 470 nM. It also gave an IC50 (HaCaT) of 40 nM, an IC50 (U-937) of 320 nM and an IC50 (MCF7) of 19 nM. The IC50 [2] was > 100000 nM, the IC50 (MDA-MB-231) was 428 nM and the IC50 (SK-BR-3) was 31 nM. The IC50 (P388) was 338 nM, the IC50 (KB) was 192 nM and the IC50 (K562) was 218 nM. It also gave an IC50 (LoVo) of 185 nM.

With COC(=O)c1cc(COc2cc(OC)ccc2OC)ccc1O the IC50 (HaCaT) was 14000 nM.

In the case of COC(=O)c1cc(NCc2cc(OC)ccc2OC)ccc1O, the IC50 (HaCaT) is reported as 1500 nM.

In the case of COC(=O)c1cc(/C=C\c2cc(OC)ccc2OC)ccc1O, the IC50 (HaCaT) is reported as 3900 nM.

In the case of O=C(O)c1cc(N(Cc2ccccc2O)Cc2cc(O)ccc2O)ccc1O [LAVENDUSTIN A], the IC50 (HaCaT) is reported as > 100000 nM and the IC50 [2] is reported as 4100 nM.

COC(=O)c1cc(CNc2cc(OC)ccc2OC)ccc1O gave an IC50 (HaCaT) of 72000 nM.

With COc1ccc(OC)c(CNc2ccc(O)c(C(=O)O)c2)c1 the IC50 (HaCaT) was 92000 nM and the IC50 [2] was > 100000 nM.

Compound COC(=O)c1cc(CCc2cc(O)ccc2O)ccc1O has an IC50 (HaCaT) of 18000 nM.

Compound COc1ccc(OC)c(CCc2ccc(O)c(C(=O)O)c2)c1 has an IC50 (HaCaT) of 4800 nM.

In the case of COC(=O)c1cc(/C=C/c2cc(OC)ccc2OC)ccc1O, the IC50 (HaCaT) is reported as 5600 nM.

Compound COC(=O)c1cc(NCc2cc(O)ccc2O)ccc1O has an IC50 (HaCaT) of 29000 nM and an IC50 [2] of 24400 nM.

O=C(O)c1cc(CCc2cc(O)ccc2O)ccc1O was tested, and the IC50 (HaCaT) was > 100000 nM and the IC50 [2] was 3300 nM.

In the case of COc1cc2c(c(OC)c1OC)-c1ccc(OC)c(=O)cc1[C@@H](NC(C)=O)CC2 [COLCHICINE], the IC50 (MDA-MB-468) is reported as 6.9 nM, the IC50 (A-431) is reported as 14 nM and the IC50 (HeLa) is reported as 18 nM. It also gave an IC50 (U-937) of 5.2 nM, an IC50 (L1210 [3]) of 14.7 nM and an IC50 (MCF7) of 15.3 nM. The IC50 (MDA-MB-231) was 20.5 nM, the IC50 (SK-BR-3) was 5 nM and the IC50 (P388) was 9.5 nM. It also gave an IC50 (KB) of 5.6 nM, an IC50 (K562) of 14.1 nM and an IC50 (LoVo) of 6 nM.
